Published values collected from several papers.
Protocols differ between the studies behind these lines.
USP51: Ubiquitin carboxyl-terminal hydrolase 51 (USP51, Homo sapiens, UniProt Q70EK9)
CASP3: Caspase-3 (CASP3, Homo sapiens, UniProt P42574)
PDE10A: cAMP and cAMP-inhibited cGMP 3',5'-cyclic phosphodiesterase 10A (PDE10A, Homo sapiens, UniProt Q9Y233)

Structure (SMILES)	target	test	setting	inhibition
Cc1ncc(C)n2nc(/C=C/c3nc(N4CCCC4)cc(N4CCOCC4)n3)nc12	Peroxisome proliferator-activated receptor gamma (PPARG, Homo sapiens, UniProt P37231)	ligand displacement	10 µM	3%
CC[C@@]1(O)C(=O)OCc2c1cc1n(c2=O)Cc2cc3ccccc3nc2-1	USP51	enzyme activity, inhibitor	5 µM	0%
Cn1cc(-c2cc(F)cc(N3CCn4c(cc5c4CCCC5)C3=O)c2CO)cc(Nc2ccc(N3CCN(C4COC4)CC3)cn2)c1=O	Calcium/calmodulin-dependent protein kinase type IV (CAMK4, Homo sapiens, UniProt Q16566)	enzyme activity, inhibitor	0.1 µM	15%
O=C(Nc1cccnn1)N1CCN([C@@H]2CCOc3cc(C(F)(F)F)ccc32)CC1	Melanin-concentrating hormone receptor 1 (MCHR1, Homo sapiens, UniProt Q99705)	cell-free assay	20 µM	-13%
C[C@H]1C(=O)O[C@@H]2CCN3CC=C(COC(=O)[C@](C)(O)[C@]1(C)O)[C@H]23	USP51	enzyme activity, inhibitor	5 µM	42%
COCc1c(-c2cc3cc(C)cc(OC)c3s2)c2c(N)ncnn2c1CN1CCNC(=O)C1	Growth hormone secretagogue receptor type 1 (GHSR, Homo sapiens, UniProt Q92847)	ligand displacement, radioligand	10 µM	11%
C#Cc1n[nH]c2c(-c3cn(C(C)c4ccccn4)c(=O)[nH]c3=O)cc(F)cc12 (stereo not shown)	Serine/threonine-protein kinase Chk1 (CHEK1, Homo sapiens, UniProt O14757)	enzyme activity, inhibitor	1 µM	7%
CC(=O)N[C@@H](CC(=O)O)C(=O)N[C@@H](CC(N)=O)C(=O)N[C@@H](CC(C)C)C(=O)N[C@H](C=O)CC(=O)O	CASP3	enzyme activity, inhibitor	0.1 µM	80%
CC1=C2[C@H]3OC(=O)[C@@H](C)[C@@H]3CC[C@@]2(C)C=CC1=O	USP51	enzyme activity, inhibitor	5 µM	28%
C[C@H](C(=O)N[C@H]1COc2ccccc2[C@@H]1S(C)(=O)=O)c1ccc(F)cc1	PDE10A	enzyme activity, inhibitor	10 µM	-4%
N=C(N)c1ccc2cc(OC(=O)c3ccc(N=C(N)N)cc3)ccc2c1	CASP3	enzyme activity, inhibitor	10 µM	0%
COC1=CC(=O)O[C@@H](/C=C/c2ccccc2)C1	USP51	enzyme activity, inhibitor	5 µM	40%
c1ccc(C(NCCNC(c2ccccc2)c2ccccc2)c2ccccc2)cc1	PDE10A	enzyme activity, inhibitor	10 µM	0%
CC(C)N1CCC[C@H]1CNC(=O)c1cn(C2CCCC2)c(=O)c2c1c1ccccc1n2C	Sodium- and chloride-dependent GABA transporter 1 (Slc6a1, Rattus norvegicus, UniProt P23978)	ligand displacement, radioligand	10 µM	-2%
C#Cc1n[nH]c2c(-c3cn([C@@H](C)c4ccccc4)c(=O)[nH]c3=O)cc(F)cc12	AP2-associated protein kinase 1 (AAK1, Homo sapiens, UniProt Q2M2I8)	enzyme activity, inhibitor	0.1 µM	-0.1%
COc1cccc2c1cc([N+](=O)[O-])c1c(C(=O)O)cc3c(c12)OCO3	USP51	enzyme activity, inhibitor	5 µM	36%
